Test results: ChEMBL document CHEMBL3745659, “Synthesis and Characterization of 4,11-Diaminoanthra[2,3-b]furan-5,10-diones: Tumor Cell Apoptosis through tNOX-Modulated NAD(+)/NADH Ratio and SIRT1” (J Med Chem, 2015)
Active and inactive are the calls of the source. The calls are words filed in the database; no cut-off is given here.

Columns and labels:
AGS [1] = test: Induction of apoptosis in human AGS cells assessed as late apoptotic cells at 10 uM after 24 hrs by annexin V-FITC staining-based flow cytometric analysis (Rvb=5.5%); assay type: functional
Method in brief: (§1)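 AGS cells exposed to compound for 24 h; Annexin V-FITC staining and flow cytometry used to give percentage of apoptotic cells; mean ± S.E. from at least three independent experiments.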

AGS [2] = test: Induction of apoptosis in human AGS cells assessed as necrotic cells at 10 uM after 24 hrs by annexin V-FITC staining-based flow cytometric analysis (Rvb=1.1%); assay type: functional
AGS [3] = test: Induction of apoptosis in human AGS cells after 24 hrs by annexin V-FITC staining-based flow cytometric analysis; assay type: functional, cell-based; method in brief: as §1
[4] = molecular target: T1, DNA topoisomerase 1 (Homo sapiens) (UniProt P11387); test: Inhibition of Top1 (unknown origin)-mediated relaxation of pBR322 DNA at 2.5 uM incubated for 30 mins by ethidium bromide staining-based gel electrophoresis assay
T1 sequence (whole entry): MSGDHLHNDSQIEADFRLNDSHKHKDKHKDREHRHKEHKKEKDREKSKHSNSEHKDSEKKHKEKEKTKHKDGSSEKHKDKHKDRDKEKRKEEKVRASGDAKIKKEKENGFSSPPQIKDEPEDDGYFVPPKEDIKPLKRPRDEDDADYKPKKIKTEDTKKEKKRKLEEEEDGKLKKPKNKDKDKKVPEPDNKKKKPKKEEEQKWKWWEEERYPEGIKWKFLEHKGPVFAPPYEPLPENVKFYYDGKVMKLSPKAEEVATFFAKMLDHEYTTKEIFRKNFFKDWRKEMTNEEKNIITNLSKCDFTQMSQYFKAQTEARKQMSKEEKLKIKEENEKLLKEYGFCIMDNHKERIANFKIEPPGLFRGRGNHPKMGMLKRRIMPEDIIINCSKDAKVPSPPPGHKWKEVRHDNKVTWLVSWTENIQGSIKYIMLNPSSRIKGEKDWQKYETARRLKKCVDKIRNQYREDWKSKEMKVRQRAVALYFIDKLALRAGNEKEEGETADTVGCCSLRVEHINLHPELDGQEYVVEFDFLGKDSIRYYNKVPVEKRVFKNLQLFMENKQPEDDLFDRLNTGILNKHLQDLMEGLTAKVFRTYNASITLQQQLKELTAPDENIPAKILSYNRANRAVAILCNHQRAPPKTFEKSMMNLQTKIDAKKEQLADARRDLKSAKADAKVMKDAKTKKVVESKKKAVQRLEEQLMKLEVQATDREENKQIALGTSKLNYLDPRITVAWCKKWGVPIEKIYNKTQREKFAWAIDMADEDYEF
Method in brief: (§2)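 Supercoiled pBR322 plasmid treated with Top1 without drug or with compound at 0.5, 2.5 or 10 µM; camptothecin as reference; relaxation assessed by gel electrophoresis.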

AGS [5] = test: Induction of apoptosis in human AGS cells assessed as late apoptotic cells at 5 uM after 24 hrs by annexin V-FITC staining-based flow cytometric analysis (Rvb=5.5%); assay type: functional; method in brief: as §1
AGS [6] = test: Upregulation of phosphorylated p53 level in human AGS cells at 1 and 5 uM after 24 hrs by Western blot analysis; assay type: functional, cell-based
AGS [7] = test: Induction of apoptosis in human AGS cells assessed as necrotic cells at 5 uM after 24 hrs by annexin V-FITC staining-based flow cytometric analysis (Rvb=1.1%); assay type: functional
AGS [8] = test: Upregulation of total p53 level in human AGS cells at 1 and 5 uM after 24 hrs by Western blot analysis; assay type: cell-based
K562 [9] = test: Resistance index, ratio of IC50 for human K562/4 cells to IC50 for human K562 cells; assay type: functional
AGS [10] = test: Induction of apoptosis in human AGS cells assessed as early apoptotic cells at 10 uM after 24 hrs by annexin V-FITC staining-based flow cytometric analysis (Rvb=9.8%); assay type: functional; method in brief: as §1
HeLa = test: Antiproliferative activity against human HeLa cells after 72 hrs by MTT assay; assay type: functional, cell-based
[11] = Antiproliferative activity against human K562/4 cells after 72 hrs by MTT assay; assay type: functional, cell-based; details: K562/4, 72 h
AGS [12] = test: Induction of apoptosis in human AGS cells assessed as viable cells at 5 uM after 24 hrs by annexin V-FITC staining-based flow cytometric analysis (Rvb=83.7%); assay type: functional; details: read-out: Activity; method in brief: as §1
L1210 = test: Antiproliferative activity against mouse L1210 cells after 72 hrs by MTT assay; details: L1210, 72 h
AGS [13] = test: Downregulation of tNOX protein level in human AGS cells at 1 and 5 uM after 24 hrs by Western blot analysis; assay type: functional, cell-based
AGS [14] = test: Induction of apoptosis in human AGS cells assessed as viable cells at 10 uM after 24 hrs by annexin V-FITC staining-based flow cytometric analysis (Rvb=83.7%); assay type: functional; details: read-out: Activity; method in brief: as §1
[15] = molecular target: DNA topoisomerase 2-alpha (Homo sapiens) (UniProt P11388); test: Inhibition of Top2 (unknown origin)-mediated relaxation of pBR322 DNA at 0.1 to 2.5 uM incubated for 30 mins by ethidium bromide staining-based gel electrophoresis assay
Chain of DNA topoisomerase 2-alpha (Homo sapiens) (P11388 whole entry): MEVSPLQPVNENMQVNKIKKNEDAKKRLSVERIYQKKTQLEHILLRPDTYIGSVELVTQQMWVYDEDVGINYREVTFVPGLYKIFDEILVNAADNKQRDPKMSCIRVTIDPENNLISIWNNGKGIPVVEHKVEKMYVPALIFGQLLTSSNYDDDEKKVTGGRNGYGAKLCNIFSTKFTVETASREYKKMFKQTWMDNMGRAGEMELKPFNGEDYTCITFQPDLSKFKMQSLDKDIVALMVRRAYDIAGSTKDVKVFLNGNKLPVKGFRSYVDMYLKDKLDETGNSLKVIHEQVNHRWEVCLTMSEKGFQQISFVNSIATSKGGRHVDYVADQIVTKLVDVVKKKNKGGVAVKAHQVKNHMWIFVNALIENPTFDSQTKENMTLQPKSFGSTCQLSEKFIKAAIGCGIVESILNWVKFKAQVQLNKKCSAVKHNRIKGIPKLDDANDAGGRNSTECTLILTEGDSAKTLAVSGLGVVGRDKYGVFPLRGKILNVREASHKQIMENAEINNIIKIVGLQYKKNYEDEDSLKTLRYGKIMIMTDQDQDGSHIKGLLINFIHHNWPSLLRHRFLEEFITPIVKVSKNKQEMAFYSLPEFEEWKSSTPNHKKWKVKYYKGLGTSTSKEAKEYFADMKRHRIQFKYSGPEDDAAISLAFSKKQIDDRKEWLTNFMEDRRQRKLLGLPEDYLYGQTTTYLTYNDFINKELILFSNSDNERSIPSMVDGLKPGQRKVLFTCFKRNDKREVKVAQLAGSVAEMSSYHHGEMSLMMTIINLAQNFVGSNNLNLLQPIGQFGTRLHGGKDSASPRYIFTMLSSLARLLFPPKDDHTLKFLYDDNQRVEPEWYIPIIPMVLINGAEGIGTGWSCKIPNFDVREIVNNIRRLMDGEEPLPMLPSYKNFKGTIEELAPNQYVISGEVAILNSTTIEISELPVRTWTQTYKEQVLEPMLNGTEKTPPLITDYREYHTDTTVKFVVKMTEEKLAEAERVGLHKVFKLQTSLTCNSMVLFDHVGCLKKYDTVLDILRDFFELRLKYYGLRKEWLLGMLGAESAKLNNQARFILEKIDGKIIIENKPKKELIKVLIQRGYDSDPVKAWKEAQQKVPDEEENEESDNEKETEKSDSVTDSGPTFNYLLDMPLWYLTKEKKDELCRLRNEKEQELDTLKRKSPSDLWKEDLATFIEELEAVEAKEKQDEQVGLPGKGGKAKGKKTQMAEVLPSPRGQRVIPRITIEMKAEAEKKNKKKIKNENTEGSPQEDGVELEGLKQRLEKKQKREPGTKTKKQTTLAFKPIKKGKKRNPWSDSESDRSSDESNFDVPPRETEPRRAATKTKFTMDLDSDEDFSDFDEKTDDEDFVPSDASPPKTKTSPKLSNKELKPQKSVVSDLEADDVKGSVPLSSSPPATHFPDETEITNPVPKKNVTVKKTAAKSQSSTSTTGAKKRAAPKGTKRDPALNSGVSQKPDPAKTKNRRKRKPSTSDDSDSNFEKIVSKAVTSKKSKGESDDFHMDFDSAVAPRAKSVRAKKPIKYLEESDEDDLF

[16] = molecular target: T2, NAD-dependent protein deacetylase sirtuin-1 (Homo sapiens) (UniProt Q96EB6); test: Inhibition of human recombinant SIRT1 deacetylase activity using Arg-His-Lys-Lys(epsilon-acetyl)-AMC as substrate at 5 uM incubated for 45 mins by fluorescence analysis
T2 sequence (whole entry): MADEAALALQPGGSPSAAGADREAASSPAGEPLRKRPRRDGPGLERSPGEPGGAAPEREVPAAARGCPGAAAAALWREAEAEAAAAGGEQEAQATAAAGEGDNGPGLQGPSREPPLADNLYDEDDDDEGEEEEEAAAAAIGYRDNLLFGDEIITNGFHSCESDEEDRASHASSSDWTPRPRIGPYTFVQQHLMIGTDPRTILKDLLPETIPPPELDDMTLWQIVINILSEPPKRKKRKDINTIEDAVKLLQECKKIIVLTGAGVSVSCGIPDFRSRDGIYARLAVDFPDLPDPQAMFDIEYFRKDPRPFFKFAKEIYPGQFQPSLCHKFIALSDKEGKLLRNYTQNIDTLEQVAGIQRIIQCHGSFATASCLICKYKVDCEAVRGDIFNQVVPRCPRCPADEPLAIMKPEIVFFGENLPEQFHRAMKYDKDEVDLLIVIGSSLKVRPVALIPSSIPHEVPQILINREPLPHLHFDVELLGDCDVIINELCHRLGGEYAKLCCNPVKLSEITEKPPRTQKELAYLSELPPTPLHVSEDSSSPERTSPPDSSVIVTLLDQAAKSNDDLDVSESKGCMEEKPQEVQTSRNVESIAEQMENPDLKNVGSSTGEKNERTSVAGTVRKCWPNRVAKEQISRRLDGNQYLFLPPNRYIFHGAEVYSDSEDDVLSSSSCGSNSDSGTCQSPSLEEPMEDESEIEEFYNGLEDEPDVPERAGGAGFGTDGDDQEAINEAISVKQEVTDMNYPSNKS

AGS [17] = test: Increase in intracellular NAD+/NADH ratio in human AGS cells at 5 uM incubated for 5 mins; assay type: functional, cell-based
AGS [18] = test: Downregulation of Bid protein level in human AGS cells after 24 hrs by Western blot analysis; assay type: functional, cell-based
AGS [19] = test: Upregulation of caspase3-directed PARP cleavage in human AGS cells at 5 uM after 24 hrs by Western blot analysis; assay type: functional, cell-based
AGS [20] = test: Upregulation of acetylated p53 level in human AGS cells at 1 and 5 uM after 24 hrs by Western blot analysis; assay type: functional, cell-based
[21] = Antiproliferative activity against human HCT116 cells after 72 hrs by MTT assay; assay type: functional, cell-based; details: HCT-116, 72 h
AGS [22] = test: Induction of apoptosis in human AGS cells assessed as early apoptotic cells at 5 uM after 24 hrs by annexin V-FITC staining-based flow cytometric analysis (Rvb=9.8%); assay type: functional; method in brief: as §1
[23] = molecular target: T1, DNA topoisomerase 1 (Homo sapiens); test: Inhibition of Top1 (unknown origin)-mediated relaxation of pBR322 DNA at 0.5 uM incubated for 30 mins by ethidium bromide staining-based gel electrophoresis assay; method in brief: as §2
CCRF-CEM = test: Antiproliferative activity against human CEM cells after 72 hrs by MTT assay; assay type: functional, cell-based
AGS [24] = test: Downregulation of SIRT1 protein level in human AGS cells at 1 and 5 uM after 24 after 24 hrs by Western blot analysis; assay type: functional, cell-based
K562 [25] = test: Antiproliferative activity against human K562 cells after 72 hrs by MTT assay; assay type: functional, cell-based; details: K562, 72 h

inhibition [4]: Active | Activity (AGS [8]): Not Active | IC50 (HeLa): 3.27 µM | IC50 (L1210): 5.54 µM | inhibition [15]: Active | inhibition [16]: inactive | inhibition [23]: Active | IC50 (CCRF-CEM): 9.02 µM | IC50 (K562 [25]): 1650 nM
Structure (SMILES): N=C(N)NCCNc1c2c(c(NCCNC(=N)N)c3occc13)C(=O)c1ccccc1C2=O
Activity (AGS [1]): 3% | Activity (AGS [2]): 1.5% | Activity (AGS [3]): inactive | Activity (AGS [5]): 4.2% | Activity (AGS [6]): inactive | Activity (AGS [7]): 1% | Ratio IC50 (K562 [9]): 3.98 | Activity (AGS [10]): 10.5% | IC50 [11]: 6.53 µM | viability at 5 µM (AGS [12]): 86.3% | Activity (AGS [13]): inactive | viability at 10 µM (AGS [14]): 84.9% | Activity (AGS [17]): Active | Activity (AGS [18]): inactive | Activity (AGS [19]): inactive | Activity (AGS [20]): inactive | IC50 [21]: 1020 nM | Activity (AGS [22]): 8.6% | Activity (AGS [24]): inactive
